Measured values: ChEMBL document CHEMBL4011654, “Mitochondria-Targeted Lupane Triterpenoid Derivatives and Their Selective Apoptosis-Inducing Anticancer Mechanisms” (J Med Chem, 2017)
Calls of active or inactive are those of the source. No cut-off for these calls is given here.

Legend:
K562 [1] = test: Induction of apoptosis in human K562 cells assessed as caspase-3 activation at 4 uM after 48 hrs by Western blot analysis relative to control; assay type: functional
Method in brief: (§1)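 K562 treated 48 h, then lysed on ice for 30 min; cytosolic and mitochondrial fractions isolated by kit where needed, protein measured by BCA. 60 μg/lane run on SDS-PAGE, transferred to PVDF, blocked in 5% milk/TBST for 4 h. Probed for cytochrome c, caspase-9, caspase-3 (total/cleaved), PARP; alkaline phosphatase secondary.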

K562 [2] = test: Induction of apoptosis in human K562 cells assessed as viable cells at 0.4 uM after 48 hrs by Annexin V-FITC/propidium iodide-staining based flow cytometric analysis (reference value: 95.75 to 96.56%); assay type: functional; conditions: K562, 48 h, read-out: Activity
Method in brief: (§2)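 K562 seeded at 4 × 10^5 cells/well, 12 h, then exposed 48 h. Cells washed in ice-cold PBS, suspended in binding buffer, stained with annexin V-FITC and PI for 15 min at room temperature in the dark, and read by flow cytometry within 1 h. Cells counted as early/late apoptotic as % of total; n = 3.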

K562 [3] = test: Induction of apoptosis in human K562 cells assessed as necrotic cells at 0.8 uM after 48 hrs by Annexin V-FITC/propidium iodide-staining based flow cytometric analysis (reference value: 0.13 to 0.27%); assay type: functional; method in brief: as §2
K562 [4] = test: Induction of apoptosis in human K562 cells after 48 hrs by Annexin V-FITC/propidium iodide-staining based flow cytometric analysis; assay type: functional, cell-based; method in brief: as §2
K562 [5] = test: Induction of apoptosis in human K562 cells assessed as viable cells at 1.2 uM after 48 hrs by Annexin V-FITC/propidium iodide-staining based flow cytometric analysis (reference value: 95.75 to 96.56%); assay type: functional; conditions: K562, 48 h, read-out: Activity; method in brief: as §2
[6] = Drug uptake in mitochondria of human K562 cells at 10 uM after 4 hrs by RP-HPLC analysis relative to betulin; assay type: ADME
Method in brief: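 K562 exposed to 10 μM compound or betulin for 4 h, washed, mitochondria isolated by kit, pellet extracted twice with dichloromethane/methanol (2:1). Residue assayed by RP-HPLC on C18: betulin in 100% acetonitrile, detection 220 nm; conjugate in 80% acetonitrile with 0.1% formic acid, detection 267 nm. Amounts normalised to protein; n = 3.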

K562 [7] = test: Induction of apoptosis in human K562 cells assessed as necrotic cells at 0.4 uM after 48 hrs by Annexin V-FITC/propidium iodide-staining based flow cytometric analysis (reference value: 0.13 to 0.27%); assay type: functional; method in brief: as §2
K562 [8] = test: Induction of apoptosis in human K562 cells assessed as decrease in cytochrome c level in mitochondria up to 4 uM after 48 hrs by Western blot analysis; assay type: functional, cell-based; method in brief: as §1
K562 [9] = test: Induction of apoptosis in human K562 cells assessed as early apoptotic cells at 1.2 uM after 48 hrs by Annexin V-FITC/propidium iodide-staining based flow cytometric analysis (reference value: 0.92 to 1.45%); assay type: functional; method in brief: as §2
K562 [10] = test: Induction of apoptosis in human K562 cells assessed as late apoptotic cells at 0.4 uM after 48 hrs by Annexin V-FITC/propidium iodide-staining based flow cytometric analysis (reference value: 2.25 to 2.67%); assay type: functional; method in brief: as §2
A549 = test: Cytotoxicity against human A549 cells assessed as cell growth inhibition after 48 hrs by MTT assay; assay type: functional, cell-based; conditions: A549, 48 h
Method in brief: (§3)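 Adherent cells seeded at 5000/well, left 16−24 h, then exposed 48 h at 37 °C, 5% CO2 in RPMI with 10% FBS. Medium refreshed, MTT added for 4 h at 37 °C, medium removed, formazan dissolved in DMSO, OD570 read. IC50 taken as concentration inhibiting growth by 50%; triplicate.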

K562 [11] = test: Decrease in mitochondrial membrane potential in human K562 cells after 48 hrs by JC-1 staining based flow cytometry; assay type: functional, cell-based
Method in brief: (§4)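 K562 seeded at 4 × 10^5 cells/well, after 12 h treated 48 h. Cells washed in ice-cold PBS, loaded with JC-1 ([…]) at 37 °C for 15 min, rinsed, and analysed by flow cytometry (% cells with red aggregates) and fluorescence microscopy (red aggregates vs green monomers).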

K562 [12] = test: Induction of apoptosis in human K562 cells assessed as increase in cytosolic cytochrome c level up to 4 uM after 48 hrs by Western blot analysis; assay type: functional, cell-based; method in brief: as §1
K562 [13] = test: Induction of mitochondrial membrane depolarization in human K562 cells assessed as cells with mitochondrial membrane potential loss at 1 uM after 48 hrs by JC-1 staining based flow cytometric analysis (reference value: 1.89 to 2.23%); assay type: functional
K562 [14] = test: Induction of apoptosis in human K562 cells assessed as late apoptotic cells at 0.8 uM after 48 hrs by Annexin V-FITC/propidium iodide-staining based flow cytometric analysis (reference value: 2.25 to 2.67%); assay type: functional; method in brief: as §2
HepG2 = test: Cytotoxicity against human HepG2 cells assessed as cell growth inhibition after 48 hrs by MTT assay; assay type: functional, cell-based; conditions: HepG2, 48 h; method in brief: as §3
K562 [15] = test: Induction of apoptosis in human K562 cells assessed as caspase-9 activation at 4 uM after 48 hrs by Western blot analysis relative to control; assay type: functional; method in brief: as §1
K562 [16] = test: Induction of apoptosis in human K562 cells assessed as late apoptotic cells at 1.2 uM after 48 hrs by Annexin V-FITC/propidium iodide-staining based flow cytometric analysis (reference value: 2.25 to 2.67%); assay type: functional; method in brief: as §2
K562 [17] = test: Induction of mitochondrial membrane depolarization in human K562 cells assessed as cells with intact mitochondrial membrane potential at 4 uM after 48 hrs by JC-1 staining based flow cytometric analysis (reference value: 97.63 to 97.67%); assay type: functional
K562 [18] = test: Decrease in mitochondrial membrane potential in human K562 cells at 1 to 2 uM after 48 hrs by JC-1 staining based fluorescence microscopic analysis; assay type: functional, cell-based; method in brief: as §4
K562 [19] = test: Induction of mitochondrial membrane depolarization in human K562 cells assessed as cells with intact mitochondrial membrane potential at 2 uM after 48 hrs by JC-1 staining based flow cytometric analysis (reference value: 97.63 to 97.67%); assay type: functional; method in brief: as §4
K562 [20] = test: Induction of apoptosis in human K562 cells assessed as viable cells at 0.8 uM after 48 hrs by Annexin V-FITC/propidium iodide-staining based flow cytometric analysis (reference value: 95.75 to 96.56%); assay type: functional; conditions: K562, 48 h, read-out: Activity; method in brief: as §2
HL-60 = test: Cytotoxicity against human HL60 cells assessed as cell growth inhibition after 48 hrs by MTT assay; assay type: functional, cell-based; conditions: HL-60, 48 h
Method in brief: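 Suspension cells seeded at 5000/well (HL-60 in IMDM, K562 in RPMI, both with 10% FBS) and treated. MTT then added for 4 h at 37 °C; plates centrifuged at 3000 rpm for 30 min, medium removed, DMSO added, OD570 read. IC50 taken as concentration giving 50% growth inhibition; triplicate.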

K562 [21] = test: Antitumor activity against CM-Dil-labeled human K562 cells xenografted in wild-type zebrafish embryos assessed as tumor growth inhibition at 1 to 10 ug/ml measured after 48 hrs by confocal microscopic analysis; assay type: functional, cell-based
Method in brief: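 K562 cells labelled with CM-Dil, suspended in FBS-free medium at (1 × 107)/mL and microinjected into wild-type zebrafish embryos kept at 28 °C in embryonic medium. After 4 h, embryos with the same injection spot were pooled at 15−20 per well and exposed to compound; Taxol served as positive control. At 48 h, confocal imaging gave fluorescent area (migration) and fluorescence intensity (cell number); n = 15.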

With `C=C(C)[C@@H]1CC[C@]2(COC(=O)CCCC[P+](c3ccccc3)(c3ccccc3)c3ccccc3)CC[C@]3(C)[C@H](CC[C@@H]4[C@@]5(C)CC[C@H](O)C(C)(C)[C@@H]5CC[C@]43C)[C@@H]12.[Br-]` the “fold change (FC)” value (K562 [1]) was 2.1, the viability at 0.4 µM (K562 [2]) was 88.1% and the Activity (K562 [3]) was 3.7%. For the same compound, the Activity (K562 [4]) was “Dose-dependent effect”, the viability at 1.2 µM (K562 [5]) was 45.3% and the “fold change (FC)” value [6] was 3.4. The Activity (K562 [7]) was 0.53%, the Activity (K562 [8]) was “Active” and the Activity (K562 [9]) was 12.03%. The Activity (K562 [10]) was 4.67%, the IC50 (A549) was 610 nM and the Activity (K562 [11]) was “Dose-dependent effect”. The Activity (K562 [12]) was “Active”, the Activity (K562 [13]) was 6.47% and the Activity (K562 [14]) was 20.57%. For the same compound, the IC50 (HepG2) was 1090 nM, the “fold change (FC)” value (K562 [15]) was 1.5 and the Activity (K562 [16]) was 38.25%. The Activity (K562 [17]) was 38.18%, the Activity (K562 [18]) was “Active” and the Activity (K562 [19]) was 82.54%. For the same compound, the viability at 0.8 µM (K562 [20]) was 63.2%, the IC50 (HL-60) was 600 nM and the TGI (K562 [21]) was “Active”.
